In ChEMBL document CHEMBL1177718, “Phosphoramidate ProTides of 2'-C-methylguanosine as highly potent inhibitors of hepatitis C virus. Study of their in vitro and in vivo properties” (J Med Chem, 2010):
pEC50: −log10 of the molar value.

Tests used:
[1] = Metabolic stability in mouse plasma assessed as compound remaining at 1 ug/ml after 4 hrs; assay type: ADME, cell-free; conditions: read-out: Stability
[2] = Metabolic stability in rat plasma assessed as compound remaining at 1 ug/ml after 4 hrs; assay type: ADME, cell-free; conditions: read-out: Stability
Summary of the method: (§1)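 Duplicate incubations; compound at final 1 μg/mL in plasma preincubated and kept at […]; samples taken at 30 or 240 min, quenched with ice-cold acetonitrile, centrifuged, supernatant diluted with water; parent quantified by LC-MS/MS (Polar-RP column, formic acid water/acetonitrile gradient, positive ion mode); % remaining reported.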

[3] = Metabolic stability in dog plasma assessed as compound remaining at 1 ug/ml after 4 hrs; assay type: ADME, cell-free, Canis lupus familiaris; conditions: read-out: Stability; summary of the method: as §1
[4] = Metabolic stability in cynomolgus monkey plasma assessed as compound remaining at 1 ug/ml after 4 hrs; assay type: ADME, cell-free, Macaca fascicularis; conditions: read-out: Stability; summary of the method: as §1
[5] = Metabolic stability in mouse plasma assessed as compound remaining at 1 ug/ml after 30 mins; assay type: ADME, cell-free; conditions: read-out: Stability
[6] = Metabolic stability in rat plasma assessed as compound remaining at 1 ug/ml after 30 mins; assay type: ADME, cell-free; conditions: read-out: Stability; summary of the method: as §1
[7] = Metabolic stability in dog plasma assessed as compound remaining at 1 ug/ml after 30 mins; assay type: ADME, cell-free, Canis lupus familiaris; conditions: read-out: Stability; summary of the method: as §1
[8] = Metabolic stability in cynomolgus monkey plasma assessed as compound remaining at 1 ug/ml after 30 mins; assay type: ADME, cell-free, Macaca fascicularis; conditions: read-out: Stability; summary of the method: as §1
[9] = Cytotoxicity against human HuH7 cells after 72 hrs by celltiter-glo assay; assay type: cell-based, Huh-7
Summary of the method: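 Replicon 1b Huh7 cells seeded 2 × 10⁴/well; after 24 h, 11 serial 2× dilutions from 100 μM (three repeats each) with no-compound control; 72 h at 37 °C, CO₂, log-phase growth; viability by CellTiter-Glo luminescence; CC₅₀ = concentration giving 50% signal.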

[10] = test system: Hepatitis C virus; assay: Antiviral activity against HCV1b infected in human HuH7 cells assessed as inhibition of viral replication after 48 hrs by luciferase reporter gene assay; assay type: functional, organism-based, Hepacivirus hominis; conditions: genotype 1b, Huh-7, 48 h
Summary of the method: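 Huh7 cells carrying genotype 1b bicistronic subgenomic replicon, seeded 2 × 10⁴/well without G-418; compounds added 18-24 h later, 48 h exposure; 3× or 4× serial dilutions over 0.0001-10 μM in triplicate/quadruplicate; Renilla luciferase read-out versus untreated cells; EC₅₀ by four-parameter sigmoidal nonlinear regression; at least three independent assays.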

[11] = species: Homo sapiens; assay: Metabolic stability in human plasma assessed as compound remaining at 1 ug/ml after 4 hrs
[12] = species: Homo sapiens; assay: Metabolic stability in human plasma assessed as compound remaining at 1 ug/ml after 30 mins
[13] = test system: Plasma; assay: Dose normalized AUC in ICR mouse plasma at 50 mg/kg, po by LC-MS/MS analysis; assay type: ADME, organism-based; design: dose 50 mg/kg, route oral; conditions: in vivo
[14] = Cmax in ICR mouse plasma at 50 mg/kg, po by LC-MS/MS analysis; assay type: ADME, organism-based; design: dose 50 mg/kg, route oral

Row | Structure (SMILES) | remaining at 0.5 h, 1 ug/ml [5] [%] | remaining at 0.5 h, 1 ug/ml [7] [%] | pEC50 [10] | remaining at 0.5 h, 1 ug/ml [12] [%] | AUC [13] [ng·h/mL] | Cmax [14] [ng/mL] | remaining at 4 h, 1 ug/ml [1] [%] | remaining at 4 h, 1 ug/ml [2] [%] | remaining at 4 h, 1 ug/ml [3] [%] | remaining at 4 h, 1 ug/ml [4] [%] | remaining at 0.5 h, 1 ug/ml [6] [%] | remaining at 0.5 h, 1 ug/ml [8] [%] | CC50 at 72 h [9] [nM] | remaining at 4 h, 1 ug/ml [11] [%]
1 | CC(OC(=O)[C@H](C)NP(=O)(OC[C@H]1O[C@@H](n2cnc3c(=O)[nH]c(N)nc32)[C@](C)(O)[C@@H]1O)Oc1cccc2ccccc12)c1ccccc1 (mixture of isomers) | 2.2 | 97 | 7.02 | 86 |  |  | 0 | 0.3 | 93 | 88 | 0.7 | 100 | > 100000 | 86
2 | CC(OC(=O)[C@@H](NP(=O)(OC[C@H]1O[C@@H](n2cnc3c(=O)[nH]c(N)nc32)[C@](C)(O)[C@@H]1O)Oc1cccc2ccccc12)C(C)C)c1ccccc1 (stereo partly drawn) | 100 | 100 | < 5.52 | 97 |  |  |  |  |  |  |  |  |  | 
3 | CC(C)[C@@H](NP(=O)(OC[C@H]1O[C@@H](n2cnc3c(=O)[nH]c(N)nc32)[C@](C)(O)[C@@H]1O)Oc1cccc2ccccc12)C(=O)OCc1ccccc1 (stereo partly drawn) | 51 | 69 | < 5.52 | 70 |  |  | 8 | 56 | 61 | 80 | 82 | 68 | > 100000 | 82
4 | C[C@H](NP(=O)(OC[C@H]1O[C@@H](n2cnc3c(=O)[nH]c(N)nc32)[C@](C)(O)[C@@H]1O)Oc1cccc2ccccc12)C(=O)OC1CCCC1 (stereo partly drawn) |  |  | 7.15 |  |  |  |  |  |  |  |  |  | > 100000 | 

Further compounds by rising pEC50 [10], results first:

Row | remaining at 0.5 h, 1 ug/ml [5] [%] | remaining at 0.5 h, 1 ug/ml [7] [%] | pEC50 [10] | remaining at 0.5 h, 1 ug/ml [12] [%] | AUC [13] [ng·h/mL] | Cmax [14] [ng/mL] | Structure (SMILES) | remaining at 4 h, 1 ug/ml [1] [%] | remaining at 4 h, 1 ug/ml [2] [%] | remaining at 4 h, 1 ug/ml [3] [%] | remaining at 4 h, 1 ug/ml [4] [%] | remaining at 0.5 h, 1 ug/ml [6] [%] | remaining at 0.5 h, 1 ug/ml [8] [%] | CC50 at 72 h [9] [nM] | remaining at 4 h, 1 ug/ml [11] [%]
5 | 67 | 100 | 6.00 | 100 | 52 | 668 | Cc1ccccc1COC(=O)[C@@H](NP(=O)(OC[C@H]1O[C@@H](n2cnc3c(=O)[nH]c(N)nc32)[C@](C)(O)[C@@H]1O)Oc1cccc2ccccc12)C(C)C (stereo partly drawn) |  |  |  |  |  |  | > 100000 | 
6 | 79 | 90 | 6.17 | 100 | > 33 | 388 | CC(C)[C@H](NP(=O)(OC[C@H]1O[C@@H](n2cnc3c(=O)[nH]c(N)nc32)[C@](C)(O)[C@@H]1O)Oc1cccc2ccccc12)C(=O)OCc1cccc(Cl)c1 (stereo partly drawn) |  |  |  |  |  |  |  | 
7 |  |  | 6.77 |  |  |  | C[C@H](NP(=O)(OC[C@H]1O[C@@H](n2cnc3c(=O)[nH]c(N)nc32)[C@](C)(O)[C@@H]1O)Oc1cccc2ccccc12)C(=O)OCCCc1ccccc1 (stereo partly drawn) |  |  |  |  |  |  | > 100000 | 
8 | 0 | 95 | 7.00 | 100 |  |  | CCCCOC(=O)[C@H](C)NP(=O)(OC[C@H]1O[C@@H](n2cnc3c(=O)[nH]c(N)nc32)[C@](C)(O)[C@@H]1O)Oc1cccc2ccccc12 (stereo partly drawn) | 0 | 0 | 90 | 81 | 0.4 | 98 | > 100000 | 97
9 | 0 | 98 | 7.04 | 100 |  |  | CCCCCOC(=O)[C@H](C)NP(=O)(OC[C@H]1O[C@@H](n2cnc3c(=O)[nH]c(N)nc32)[C@](C)(O)[C@@H]1O)Oc1cccc2ccccc12 (stereo partly drawn) | 0 | 0 | 98 | 94 | 0 | 94 |  | 96
